MC4R ag barr: MC4R agonists recruiting beta-arrestin, primary screen, cell-based, luminescence, agonist arm of biased-ligand search. AID 540308, 2011. activation, % at 8.9 µM. U2OS MC4R beta-arrestin complementation; percent of melanotan II response, DMSO zero. Melanocortin receptor 4 (Homo sapiens), P32245. actives 0.98% (n = 360,000);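 active = activation above a per-plate cutoff, the mean activation of sample wells on that plate plus 3 SD, cut at about 8% in these data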
Beta cell apopt: inhibitors of cytokine-induced beta cell apoptosis, primary screen, luminescence | actives 0.8% (n = 300,000) | INS-1E cytokine-induced death, ATP luminescence, 48 h; percent of positive-control rescue, neutral wells zero | protection from apoptosis, % (test concentration not listed) | AID 435005, 2010;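 active = Every replicate reaches about 75%, or at least half do and their mean reaches it too, limit read from the data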;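 also: 0% = cytokine-treated negative control wells and 100% = positive control rescue; higher means more ATP so stronger rescue from cytokine killing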
TMEM16A inh: TMEM16A chloride channel inhibitors, primary screen, cell-based, HTS. HEK293 TMEM16A/YFP iodide influx fluorescence, ionomycin. Anoctamin-1 (Mus musculus), Q8BHY3. actives 1.2% (n = 310,000). normalized B-score (activity score, 25-100; higher = stronger inhibition) at 10 µM;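 active = ratio plate-corrected score three or more library SD toward inhibition, starting fluorescence score within five deviations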;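 also: score derived from kinetic fluorescence span divided by baseline fluorescence per well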
MC4R antagonist: MC4R antagonists of cAMP signaling, primary screen, cell-based, TR-FRET, antagonist arm of biased-ligand search | Melanocortin receptor 4 (Homo sapiens), P32245 | MC4R-expressing cells, MTII-stimulated cAMP, LANCE TR-FRET | inhibition, % at 6.5 µM | actives 0.48% (n = 360,000) | AID 540295, 2011;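 active = inhibition above its plate's cutoff, the mean of tested wells on that plate plus 3 SD, cut at about 29% in these data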;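 also: 0% = Melanotan II alone and 100% = Melanotan II plus saturating MCL0020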
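system = U2OS cells with stable human MC4R expression | also added = Melanotan II challenge after compound preincubation | dosing = one concentration, 6.5 µM nominal | incubation = compound 30 min, challenge 1 h, detection 1 h | measured by = TR-FRET with Eu-cAMP and labeled anti-cAMP, 671 nm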
ANO1 activ: TMEM16A chloride channel activators or potentiators, primary screen, cell-based, HTS | actives 0.3% (n = 340,000) | Anoctamin-1 (Mus musculus), Q8BHY3 | AID 623877, 2012 | B-score at 10 µM | HEK293 TMEM16A/YFP-H148Q/I152L, iodide quench fluorescence; stronger effect = lower value;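 active = fluorescence-ratio B-score plate-corrected deviation score at least 3 library SD below zero, with starting fluorescence score within 5 deviations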;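 also: channel opened by trigger with iodide after compound preincubation; score built on the fluorescence ratio of max minus min over baseline; more negative score means more quench and so TMEM16A activation or potentiation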
CSC inhib: cancer stem cell viability inhibitors, primary screen, luminescence; actives 1.1% (n = 300,000); AID 2717, 2010; inhibition, % at 7.5 µM; cancer stem cell-like cells viability; in the data active = inhibition above about 75%; tested in HMLE shEcad cells
TMEM16A reconf: TMEM16A chloride channel inhibitors, confirmation, cell-based, re-confirmation. inhibition, % at 10 µM. HEK293 TMEM16A/YFP-H148Q, iodide quench fluorescence; ionomycin added to raise cell calcium. AID 652189, 2013. actives 39% (n = 2,300). shares compounds with TMEM16A inh;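 active = mean duplicate percent inhibition, scaled so buffer wells are 0 and the reference blocker 100, over three buffer SD above buffer mean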
HEK293 Ca mobil: calcium mobilization in TMEM16A/YFP HEK293 cells, confirmation, counter-screen for TMEM16A inhibitor project; shares compounds with TMEM16A inh; Fluo4 calcium mobilization; calcium response (% of ionomycin), % at 10 µM; actives 2% (n = 2,300);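 active = duplicate-averaged calcium signal over 20% of the ionomycin maximum, relative to buffer baseline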;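 also: each well's signal is peak minus trough fluorescence divided by its pre-addition baseline; 0% = buffer wells and 100% = ionomycin wells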
YFP-HEK293 quench: iodide YFP quench changes in parental YFP-HEK293, counter-screen for TMEM16A inhibitor project, cell-based | shares compounds with TMEM16A inh | ionomycin | YFP ratio F(max-min)/F0 at 10 µM | 2,300 tested, under 10 active | AID 652233, 2013;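 active = yellow fluorescent protein signal ratio exceeding the buffer control mean by over 5 SD of those controls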;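 also: ratio is mean of duplicate wells from kinetic YFP trace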
ClC-1 rat inh: ClC-1 chloride channel inhibition, selectivity assay for TMEM16A inhibitor project, cell-based, voltage-dependent ClC-1 | shares compounds with TMEM16A inh | CHO ClC-1-YFP, iodide influx fluorescence quench; iodide control reads 0, buffer control 100 | ratio percent, % at 10 µM | 2,300 tested, under 10 active | AID 652236, 2013;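 active = duplicate-mean ratio percent above the mean of iodide-only control wells, which defines zero, plus 5 of their SD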;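 also: higher percent means stronger block of ClC-1 iodide influx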
Target sequence (P35524 whole entry, looked up): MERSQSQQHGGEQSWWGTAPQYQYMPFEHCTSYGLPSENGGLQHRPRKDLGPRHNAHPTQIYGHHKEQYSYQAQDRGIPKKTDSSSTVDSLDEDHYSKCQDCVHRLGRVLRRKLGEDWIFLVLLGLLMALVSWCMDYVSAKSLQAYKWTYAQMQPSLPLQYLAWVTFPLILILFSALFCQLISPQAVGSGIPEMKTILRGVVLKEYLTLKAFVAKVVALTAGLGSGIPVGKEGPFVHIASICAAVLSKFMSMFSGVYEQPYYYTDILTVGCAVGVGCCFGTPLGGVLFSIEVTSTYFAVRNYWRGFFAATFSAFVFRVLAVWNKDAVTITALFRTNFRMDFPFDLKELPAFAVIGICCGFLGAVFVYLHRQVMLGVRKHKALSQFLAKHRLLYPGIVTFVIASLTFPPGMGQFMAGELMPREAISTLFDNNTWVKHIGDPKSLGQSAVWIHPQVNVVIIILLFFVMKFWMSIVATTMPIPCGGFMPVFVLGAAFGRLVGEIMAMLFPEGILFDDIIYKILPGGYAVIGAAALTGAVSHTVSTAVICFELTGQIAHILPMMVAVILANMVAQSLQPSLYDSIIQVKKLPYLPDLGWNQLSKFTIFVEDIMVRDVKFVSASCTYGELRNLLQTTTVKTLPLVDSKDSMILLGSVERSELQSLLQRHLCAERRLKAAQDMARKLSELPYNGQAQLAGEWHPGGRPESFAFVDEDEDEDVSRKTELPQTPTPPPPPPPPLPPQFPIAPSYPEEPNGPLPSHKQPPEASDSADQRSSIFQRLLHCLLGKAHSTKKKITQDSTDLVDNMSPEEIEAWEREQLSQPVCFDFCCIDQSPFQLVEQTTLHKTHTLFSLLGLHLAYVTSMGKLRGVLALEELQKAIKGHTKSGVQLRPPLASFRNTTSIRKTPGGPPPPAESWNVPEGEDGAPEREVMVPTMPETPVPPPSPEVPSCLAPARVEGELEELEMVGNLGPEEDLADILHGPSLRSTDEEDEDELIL
* hit, by the source's call; i = inactive; . = not tested or not shown; ! = a repeat was not active. A selection: hits, their analogues and other compounds. The true share with any hit is near 3.8%.

SMILES	MC4R ag barr	Beta cell apopt	TMEM16A inh	MC4R antagonist	ANO1 activ	CSC inhib	TMEM16A reconf	HEK293 Ca mobil	YFP-HEK293 quench	ClC-1 rat inh
COc1c(O)cc2oc(-c3ccc(O)cc3)cc(=O)c2c1O	-0.9	.	i	-19.6	i	10.5	.	.	.	.
O=C(Nc1nc(-c2ccc(Cl)s2)cs1)c1ccco1	-2.1	10.9	i	10.4	i	-9.1	.	.	.	.
Cc1cc(C)c(O)c(NC(=S)NC(=O)Cc2ccccc2)c1	-0.4	0.4	i	6.2	i	6.2	.	.	.	.
COc1ccc(C(=O)C2CCCN(S(=O)(=O)c3ccc(C(C)=O)cc3)C2)c(C)c1 (centres undefined)	-1.8	22.6	25*	2.2	i	-4.9	30.0%*	i	-0.885	-23.0
COc1ccc(F)cc1COc1nc(C)nc2ccccc12	-0.9	-6.2	i	1.5	i	5.4	.	.	.	.
COc1ccc(C(=O)CSc2[nH]c(=O)cc(C(F)(F)F)c2C#N)cc1	-1.1	3.3	25*	19.6	i	33.5	21.5%*	i	-1.03	-13.5
O=S(=O)(NCCSCc1c(Cl)cccc1Cl)c1ccc2c(c1)OCCO2	2.1	0.6	25*	5.5	i	12.1	i	i	-1.1	-10.0
C=CCc1cc(OC)ccc1OCC(O)CN1CCN(c2ccc(OC)cc2)CC1 (centres undefined)	-1.0	-1.2	25*!	-3.2	i	-14.1	i	i	-1.21	-14.5
Cc1cc(C)c(C#N)c(SCC2COc3ccccc3O2)n1 (centres undefined)	-0.6	-0.7	100*	3.0	i	4.5	i	i	-1.18	-9.5
Cc1onc(-c2ccccc2)c1C(=O)OCC(=O)Nc1ccc2c(c1)OCO2	-1.9	-2.5	i	-2.3	i	10.4	.	.	.	.
CC(C)(C)NS(=O)(=O)c1cc(C(=O)Nc2sccc2C#N)ccc1Cl	-2.6	.	i	20.2	i	.	i	i	-1.03	-14.5
COc1ccc(CN(C)C[C@H]2OCCCC[C@@H](C)Oc3ccc(NS(C)(=O)=O)cc3C(=O)N([C@H](C)CO)C[C@@H]2C)cc1	-0.2	.	.	-1.4	.	.	.	.	.	.
CN(CC(=O)Nc1ccc(Cl)cc1)C(=O)c1cccc(S(=O)(=O)N2CCN(Cc3ccccc3)CC2)c1	-1.8	40.0	25*	18.0	i	4.2	i	i	-1.12	-9.0
O=C(Nc1nnc(-c2ccccc2Cl)o1)c1nc2ccccc2s1	-1.7	-3.1	100*	2.9	i	24.4	i	i	-1.06	-15.5
N#CCC(=O)Nc1ccc(C(=O)OCC(=O)Nc2ccccc2-c2ccccc2)cc1	-1.2	.	100*	2.5	i	-1.3	i	i	-1.09	-10.0
O=C(Nc1ccccc1)Nc1cccc2ccccc12	0.9	6.3	i	5.5	i	3.1	.	.	.	.
CCc1ccc(-c2nc(CSCC(=O)N3CCN(c4ncccn4)CC3)c(C)o2)cc1	-0.5	8.3	25*	6.3	i	-8.6	i	i	-1.05	-11.0
CCSc1nc2c(cnn2-c2ccccc2)c(=O)n1N	-1.9	-3.9	i	15.5	i	-2.1	.	.	.	.
c1ccc(Nc2nc(NCc3ccco3)c3ccccc3n2)cc1	-0.7	81.1*	25*	-10.6	i	31.9	47.0%*	i	-1.14	-8.5
O=C(Nc1ccc(N2CCN(Cc3ccccc3F)CC2)cc1)c1ccccc1[N+](=O)[O-]	0.9	-2.0	i	-10.0	i	0.5	.	.	.	.
N#Cc1c(NC(=O)CSc2nnnn2C2CCCCC2)sc2c1CCCC2	-1.4	-1.0	25*	23.7	i	12.4	i	i	-1.15	-8.5
Cc1ccc(S(=O)(=O)Nc2nc3ccccc3nc2NCc2ccco2)cc1	-0.9	-7.7	i	7.1	i	4.7	.	.	.	.
Cc1noc(C)c1NC(=O)N(C)C[C@H]1Oc2ccc(NC(=O)NC3CCCCC3)cc2C(=O)N([C@H](C)CO)C[C@@H]1C	-0.1	-5.4	.	21.2	i	.	.	.	.	.
COc1ccc(C)cc1NC(=O)C1CCCN(S(=O)(=O)c2cccc3cccnc23)C1 (centres undefined)	0.5	-0.8	100*	11.7	i	.	i	i	-0.915	-4.5
S=C(Cc1ccccc1)Nc1ccccc1	-0.7	.	.	4.2	i	.	.	.	.	.
SMILES	MC4R ag barr	Beta cell apopt	TMEM16A inh	MC4R antagonist	ANO1 activ	CSC inhib	TMEM16A reconf	HEK293 Ca mobil	YFP-HEK293 quench	ClC-1 rat inh
OC(CSc1ccccc1)CN1CCN(c2ccccc2)CC1 (centres undefined)	2.6	.	.	3.1	i	.	.	.	.	.
CCN(CC)S(=O)(=O)c1ccc(S(=O)(=O)Nc2c(C)nn(C)c2C)cc1	1.1	56.0	25*	1.6	i	-5.4	29.5%*	i	-0.907	-5.0
COc1ccccc1CNC(=O)Cn1cc([N+](=O)[O-])ccc1=O	-1.0	-8.0	i	3.1	i	-6.2	.	.	.	.
O=C(Cn1nc(-c2ccccc2)nc1-c1ccccc1)OC1CCCCC1	3.7	10.4	100*	1.1	i	15.1	i	i	-1.02	-9.5
O=C(CN1CCN(Cc2ccc(Cl)cc2)C1=O)NCc1cccs1	-0.2	-5.7	i	-10.1	i	3.2	i	i	-1.09	-3.5
O=C(Nc1nc(-c2ccc(Cl)s2)cs1)c1cccs1	-1.6	7.9	25*	1.3	i	-5.7	i	i	-0.965	-17.5
Cc1ccc(C(=O)Nc2ccc(OCc3ccccc3)cc2)cc1[N+](=O)[O-]	9.5*	1.5	25*	-4.4	i	1.8	i	i	-1.07	-4.5

Assay outcomes from PubChem BioAssay.
